Shown are actives, neighbours in structure and some others; about 3.5% of the full set was active somewhere.
WT yeast gro inh: growth inhibition of WT yeast, mitochondrial fusion screen. mitochondrial fusion phenotypic screen, WT strain. inhibition, % at 10 µM. actives 2.1% (n = 190,000). AID 1362; in the data active = inhibition above about 58%; tested in S. cerevisiae
MEKK2mut PB1 HTS: signal of MEK5 binding to mutant human MEKK2 PB1 domain; bead flow cytometry, Alexa488-MEK5 binding to MEKK2 mutant; percent response, % at 10 µM; actives 0.35% (n = 290,000); AID 1530; in the data active = percent response above about 24%, passing the limit was not always enough
ABCG2 inh: blocks JC-1 efflux by human ABCG2 transporter | IgMXP3 cells, flow cytometry | actives 0.1% (n = 190,000) | Q9UNQ0 | AID 1325 | inhibition, % at 6.6 µM;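 active = inhibition above 80%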;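 note: 0% = DMSO and 100% = nicardipine control wells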
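Assay system – ABCG2 IgMXP3 and barcoded ABCB1 CCRF-Adr cell mix · Input – 3 million cells/mL in well · Reagent – JC-1 fluorescent substrate · Compound – single test compound dose, 6.6 µM final · Timing – 10 min exposure at 25 °C with rotation, no wash · Detection – flow cytometry of retained JC-1 fluorescence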
MEKK2 WT-MEK5: raises or lowers MEK5 binding to wildtype human MEKK2 PB1 domain; bead flow cytometry, Alexa488-MEK5 binding to MEKK2 WT; actives lie on both sides; actives 1.1% (n = 290,000); Q9Y2U5; binding response (% of control), % at 10 µM; in the data active = binding response below about 67% or above about 130%
MEKK3 PB1 HTS: modulators (inhibitors or enhancers) of MEK5 binding to human MEKK3 PB1 domain | Q99759 | bead-based flow cytometry, Alexa488-MEK5 binding to MEKK3; actives lie on both sides; 0 = blocked by unlabeled MEK5, 100 = vehicle | binding response (% of control), % at 10 µM | actives 1.4% (n = 290,000) | AID 1529;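 active = binding response more than 3 SD above or below the average of its plate-row segment, actives on both sides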;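 note: Alexa488 bead fluorescence after subtracting the streptavidin-only scavenger bead signal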
ABCB1 inh: inhibitors of human ABCB1 transporter, ABCG2 counter-screen. actives 0.067% (n = 190,000). inhibition, % at 6.6 µM. AID 1326. P08183. CCRF-Adr cells, JC-1 efflux, flow cytometry; in the data active = inhibition above about 40%;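 note: 0% = vehicle and 100% = reference inhibitor; higher value means more JC-1 retained so stronger ABCB1 efflux block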
MEKK2wt confirm: raises or lowers MEK5 binding to wildtype human MEKK2, retest. binding response (% of control), % at 10 µM. shares compounds with MEKK3 PB1 HTS. bead flow cytometry, Alexa488-MEK5 binding to MEKK2 WT; actives lie on both sides. actives 2.4% (n = 5,900); in the data active = binding response below about 16% or above about 210%; inactive = in between
MEKK2mut confirm: signal of MEK5 binding to mutant human MEKK2, retest; shares compounds with MEKK3 PB1 HTS; bead flow cytometry, Alexa488-MEK5 binding to MEKK2 mutant; percent response, % at 10 µM; actives 2% (n = 5,900); AID 1893; in the data active = percent response mostly above about 71%, no sharp cut-off; inactive = mostly below about 38%;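 note: higher means compound restores mutant binding toward wildtype level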
MEKK3-MEK5 inh: MEKK3-MEK5 PB1 inhibition, single concentration confirmation; shares compounds with MEKK3 PB1 HTS; bead flow cytometry, Alexa488-MEK5 binding to MEKK3; hits give low values; actives 1.8% (n = 5,900); binding response (% of control), % at 10 µM; AID 1894;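 active = binding response below 72% of control, or above a set upper limit, though filed actives all read lower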;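 note: 100% = DMSO only wells and 0% = binding blocked by excess unlabeled MEK5; lower values mean stronger disruption of MEK5 binding to MEKK3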
* marks the source's active call; other numbers are inactive results; x = no result given; [ ] = another dose, or the depositor's remark.

SMILES	WT yeast gro inh	MEKK2mut PB1 HTS	ABCG2 inh	MEKK2 WT-MEK5	MEKK3 PB1 HTS	ABCB1 inh	MEKK2wt confirm	MEKK2mut confirm	MEKK3-MEK5 inh
CCOC(=O)Cn1nc(C)c(NC(=O)COc2cccc(Cl)c2)c1C	1	0	0	119	132*	0	106	7	104
COc1ccc(OC)c(-c2cc(C(=O)N3CCN(c4ncccn4)CC3)c3ccccc3n2)c1	31	-2	7	96	96	2	x	x	x
Cc1ccc(-n2[nH]c(C)c(/C=N/Nc3ccc([N+](=O)[O-])cc3[N+](=O)[O-])c2=O)cc1	47	16	10	104	101	-1	x	x	x
COc1ccc(C)cc1Nc1n[n+](-c2ccccc2)c(-c2ccc(SC)cc2)s1	x	29*	x	128	105	x	121	9	101
NS(=O)(=O)c1cccc(NC(=O)CN2CCc3ccccc32)c1	-1	18	0	21*[inhibitor]	98	0	84	-18	90
CCN(CC)CCOC(=O)c1ccc(N/C=C(/C#N)c2nc(-c3cccc(OC)c3)cs2)cc1	x	-14	x	93	31*[inhibitor]	x	78	-38	26*
C#CCOCCOCCOCCNc1nc(N2CCN(C(=O)[C@H](CCC(=O)O)n3cc(C(N)[C@H](C)CC)nn3)CC2)nc(N2CCN(C(=O)[C@H](Cc3cc4ccccc4[nH]3)n3cc(C(N)[C@H](C)CC)nn3)CC2)n1 (stereo partly drawn)	-38	1	-2	101	101	0	x	x	x
CCCN1CCC(=O)N(CCO)CC1	x	-1	x	104	100	x	x	x	x
CCOC(=O)c1c(C)[nH]c(C)c1C(=O)CSc1nc2ccccc2n1CC	3	0	21	102	135*	2	102	-3	100
Cc1ccc(S(=O)(=O)N2CCC(C(=O)NCCN3CCCCCC3)CC2)cc1	15	34*	1	170*	96	0	121	7	94
CCOC(=O)N1CCN(S(=O)(=O)c2ccc(C(=O)N(CCCN(C)C)c3nc4ccc(CC)cc4s3)cc2)CC1	x	19	x	133	102	x	x	x	x
COc1cc(CNCCCN2CCOCC2)ccc1OCC(=O)Nc1cccc(C(F)(F)F)c1	6	8	5	119	104	3	x	x	x
O=C1CC(N(CCc2ccccc2)C(=S)Nc2ccccc2)C(=O)N1c1ccc(Br)cc1 (stereo not drawn)	70*	16	0	149*	102	-1	140	16	107
COc1ccccc1C(c1nnnn1Cc1ccco1)N1CCN(c2cccc(C)c2C)CC1 (stereo not drawn)	28	-1	5	96	49*[inhibitor]	1	99	0	104
CCN(CC)S(=O)(=O)c1ccc(C(=O)/C=C/c2ccc(-c3ccc([N+](=O)[O-])cc3)o2)cc1	x	-12	x	37*[inhibitor]	87	x	65	-15	85
CCOc1nc2c(c(=O)n(C)c(=O)n2C)n1Cc1ccccc1Cl	-8	-7	0	76	75	0	x	x	x
O=C(COc1ccc2cc(-c3ccccc3)c(=O)oc2c1)NCC1CCC(C(=O)O)CC1 (stereo not drawn)	x	7	x	105	105	x	x	x	x
O=C(O)Cn1ncn(-c2ccc(OC(F)(F)F)cc2)c1=O	-1	-2	-1	106	109	0	x	x	x
COc1ccccc1NC(=O)N1CCCC1C(=O)Nc1nnc(C(C)C)s1 (stereo not drawn)	13	-14	0	3.0*[inhibitor]	3.0*[inhibitor]	0	108	10	106
S=C(NCCCN1CCOCC1)N1CCN(c2nc(-c3ccc(Cl)cc3)cs2)CC1	89*	47	3	163*	109	0	169	43	112
Cc1cccc2c(SCC(=O)NCC3CCCO3)nc(-c3ccc(F)cc3)nc12 (stereo not drawn)	15	4	6	101	100	1	x	x	x
C#CCOCCOCCOCCNc1nc(N2CCN(C(=O)[C@H](CCC(=O)O)n3cc(C(N)CC(C)C)nn3)CC2)nc(N2CCN(C(=O)[C@H](Cc3cc4ccccc4[nH]3)n3cc(C(N)[C@H](C)CC)nn3)CC2)n1 (stereo partly drawn)	-30	3	-1	109	100	0	x	x	x
COc1ccc(NC(=O)c2nc[nH]c2C(=O)N[C@@H](C)C(=O)OC(C)(C)C)cc1	x	-7	x	101	82*[inhibitor]	x	88	-9	89
[O-]/C(=C(\C(=S)Nc1ccc(SC(F)F)cc1)[n+]1ccccc1)c1cc(Cl)ccc1Cl	12	-5	0	58*[inhibitor]	102	1	97	-4	103
COc1cccc(C(=O)N2CCN=C2SC)c1	-12	-4	2	76	58*[inhibitor]	1	99	-5	97
SMILES	WT yeast gro inh	MEKK2mut PB1 HTS	ABCG2 inh	MEKK2 WT-MEK5	MEKK3 PB1 HTS	ABCB1 inh	MEKK2wt confirm	MEKK2mut confirm	MEKK3-MEK5 inh
CC1CN(CCCCOc2ccc(Cl)c3ccccc23)CC(C)O1 (stereo not drawn)	x	10	x	162*	113	x	150	22	105
CCOC(=O)c1c(NC(=O)Cc2cccs2)sc2c1CCCC2	-11	3	9	99	101	1	x	x	x
CC(C)(C)c1ccc(C2SCC(=O)N2c2cccc(C(=O)O)c2)cc1 (stereo not drawn)	x	-2	x	99	100	x	x	x	x
CCOC(=O)C1CCN(C(=O)CSc2ccc(Cl)cc2)CC1	4	1	3	108	129*	1	100	-5	100
Cc1ccccc1CNC(=O)Nc1ccc(Cl)cc1	x	2	x	98	97	x	x	x	x
COC(=O)Cn1cnc2c(nnn2-c2ccc(OC)cc2)c1=O	x	8	x	109	112	x	x	x	x
CC1=C(C(=O)OC(C)C)C(c2ccccc2)NC(=S)N1C (stereo not drawn)	-16	-1	3	103	99	0	x	x	x

Screening results deposited in PubChem by several laboratories.
